PMC3517121 (Chembiochem : a European journal of chemical biology, 2011)
Where two headings read alike, the source gives them in different places.

How the values were obtained:
[1] = Solubility in water; type: physicochemical; settings: qualitative statement
[2] = Molar absorption coefficient; type: physicochemical
Method in brief: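 Test cross-linker concentration fixed by 1H NMR in DMSO-d6 with a known concentration of 1,2-dichloroethane, comparing the DCE methylene signal with the cross-linker α-methylene signal. The NMR solution was then diluted in DMSO or in 10 mM phosphate buffer pH 7.0, and UV-Vis spectra were recorded to calculate the molar absorption coefficient.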

[3] = cited from earlier work

CC(=O)Nc1ccc(N=Nc2ccc(-c3ccc(N=Nc4ccc(NC(C)=O)cc4)cc3)cc2)cc1 [BPDB(r), 4,4’-bis(4-acetamidophenyl)diazenylbiphenyl]
solubility in water [1]: not soluble in water

O=C(CCl)Nc1ccc(N=Nc2ccc(-c3ccc(N=Nc4ccc(NC(=O)CCl)cc4)cc3)cc2)cc1 [BPDB, 4,4’-bis(4-(2-chloroacetamido)phenyl)diazenylbiphenyl]
molar absorption coefficient ([2]; at 400 nm in DMSO): 60,000 M^-1cm^-1

O=C(CCl)Nc1ccc(N=Nc2ccc(-c3ccc(N=Nc4ccc(NC(=O)CCl)cc4)cc3S(=O)(=O)O)c(S(=O)(=O)O)c2)cc1 [BPDBS, 4,4’-bis(4-(2-chloroacetamido)phenyl)diazenylbiphenyl-2,2’-disulfonate]
molar absorption coefficient ([2]; at 360 nm in sodium phosphate buffer, pH 7.0): 45,000 M^-1cm^-1 | molar absorption coefficient ([2]; at 380 nm in DMSO): 52,000 M^-1cm^-1 | solubility in water [1]: water-soluble

O=C(CCl)Nc1ccc(N=Nc2ccc(NC(=O)CCl)c(S(=O)(=O)O)c2)cc1S(=O)(=O)O [BSBCA, 3,3’-bis(sulfonato)-4,4’-bis(chloroacetamide)azobenzene]
molar absorption coefficient [3]: 27,000 M^-1 cm^-1
